The source made the active and inactive calls. The calls are words filed in the database; no cut-off is given here.
Columns and labels:
[1] = molecular target: Neuronal acetylcholine receptor; alpha3/beta4 (Rattus norvegicus, UniProt P04757+P12392); test: Non-competitive inhibition of rat alpha3beta4 nAChR expressed in KX cells assessed as reduction in current by whole-cell patch clamp assay; type: cell-based
How it was run: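 KXα3β4R2 cells (rat α3β4) grown in MEM with 10% FBS and 0.7 mg/ml geneticin at 37 °C, 5% CO2, and harvested at 70% confluence. Whole-cell clamp at […] holding potential in HEPES pH 7.4 bath (120 mM NaCl, 3.1 mM KCl, 2 mM CaCl2, 5 mM glucose) at room temperature. Pipette solution: CsCl, ATP, EGTA, pH 7.2. Agents were applied from 0.1 nM upward with 100 µM (S)-nicotine; IC50 taken from current decrease relative to nicotine alone (100%).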

Rattus norvegicus [2] = test: Effect on basal locomotor activity in Wistar rat at 1/20 to 1/10 LD50, ip; type: ADME, organism-based; details: in vivo
Rattus norvegicus [3] = test: Toxicity in Wistar rat assessed as inhibition of conditioned place preference at 1/20 to 1/10 LD50, ip in absence of nicotine preconditioning; type: organism-based; details: in vivo
Rattus norvegicus [4] = test: Behavioral effect in Wistar rat assessed as inhibition of nicotine-induced conditioned place preference at 1/20 LD50, ip administered during post-conditioning test phase on day 5 of nicotine treatment; type: functional, organism-based
How it was run: (§1)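 Male Wistar rats (250–300 g), on restricted chow and handled for 5 days. A 15-min baseline excluded rats with a side preference. On days 2–4, two 30-min sessions per day: vehicle in the morning, nicotine 0.175 mg/kg ip in the afternoon, each in opposite compartments. On day 5, agent given ip (5 ml/kg) 60 min before nicotine, then tested immediately. Score is post- minus pre-conditioning time in the drug-paired compartment; n = 7–14.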

Rattus norvegicus [5] = test: Toxicity in Wistar rat assessed as inhibition of conditioned place preference at 10 mg/kg, ip in absence of nicotine preconditioning; type: organism-based; design: dose 10 mg/kg, route intraperitoneal; details: in vivo
Rattus norvegicus [6] = test: Effect on basal locomotor activity in Wistar rat at 5 mg/kg, ip; type: ADME, organism-based; design: dose 5 mg/kg, route intraperitoneal; details: in vivo
Rattus norvegicus [7] = test: Behavioral effect in Wistar rat assessed as inhibition of nicotine-induced conditioned place preference at 10 mg/kg, ip administered during post-conditioning test phase on day 5 of nicotine treatment; type: functional, organism-based; design: dose 10 mg/kg; how it was run: as §1

Chain of Neuronal acetylcholine receptor; alpha3/beta4 (P04757 whole entry): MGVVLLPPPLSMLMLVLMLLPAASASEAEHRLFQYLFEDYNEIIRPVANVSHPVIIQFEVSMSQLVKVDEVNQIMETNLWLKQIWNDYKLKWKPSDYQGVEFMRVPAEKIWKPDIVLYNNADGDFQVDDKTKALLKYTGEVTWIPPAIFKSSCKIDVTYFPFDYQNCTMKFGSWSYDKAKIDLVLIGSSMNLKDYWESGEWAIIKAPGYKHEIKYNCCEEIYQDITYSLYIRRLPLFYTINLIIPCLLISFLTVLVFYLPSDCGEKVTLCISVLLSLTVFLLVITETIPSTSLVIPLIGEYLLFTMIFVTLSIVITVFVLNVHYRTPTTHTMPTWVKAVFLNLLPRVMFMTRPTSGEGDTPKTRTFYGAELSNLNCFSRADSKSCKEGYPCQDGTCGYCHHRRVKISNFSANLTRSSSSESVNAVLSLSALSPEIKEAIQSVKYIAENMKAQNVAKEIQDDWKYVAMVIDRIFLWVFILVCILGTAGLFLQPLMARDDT
Chain of Neuronal acetylcholine receptor; alpha3/beta4 (P12392 whole entry): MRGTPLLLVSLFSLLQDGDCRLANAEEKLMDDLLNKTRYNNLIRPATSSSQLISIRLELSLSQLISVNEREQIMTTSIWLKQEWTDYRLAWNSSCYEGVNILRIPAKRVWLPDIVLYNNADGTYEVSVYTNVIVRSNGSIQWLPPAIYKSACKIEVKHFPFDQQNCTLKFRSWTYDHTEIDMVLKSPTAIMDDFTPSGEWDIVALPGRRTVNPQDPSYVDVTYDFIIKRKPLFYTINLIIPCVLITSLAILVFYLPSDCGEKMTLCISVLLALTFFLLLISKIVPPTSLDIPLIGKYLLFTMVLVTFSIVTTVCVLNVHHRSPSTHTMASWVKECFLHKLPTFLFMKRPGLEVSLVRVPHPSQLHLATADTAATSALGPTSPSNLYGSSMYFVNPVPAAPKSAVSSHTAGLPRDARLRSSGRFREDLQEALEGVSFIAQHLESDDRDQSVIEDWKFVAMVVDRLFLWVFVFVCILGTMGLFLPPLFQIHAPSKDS

SMILES	IC50 [1] [µM]	other results
COc1ccc2c(c1)[C@]13CCCC[C@@H]1[C@H](C2)N(CCC(C)=O)CC3	2.57	–
COc1ccc2c(c1)[C@]13CCCC[C@@H]1[C@H](C2)NCC3	3.08	–
COc1ccc2c(c1)[C@]13CCCC[C@@H]1[C@H](C2)N(CC1=NCCN1)CC3	6.61	–
COc1ccc2c(c1)[C@]13CCCC[C@@H]1[C@H](C2)N(CC1OCCO1)CC3	1.95	Activity (Rattus norvegicus [2]): Non-toxic; Activity (Rattus norvegicus [3]): Non-toxic
COc1ccc2c(c1)[C@]13CCCC[C@@H]1[C@H](C2)N(CCC1OCCO1)CC3	7.14	Activity (Rattus norvegicus [2]): Non-toxic; Activity (Rattus norvegicus [3]): Non-toxic
COc1ccc2c(c1)[C@]13CCCC[C@@H]1[C@H](C2)N(CC(N)=O)CC3	41.4	–
COc1ccc2c(c1)[C@]13CCCC[C@@H]1[C@H](C2)N(CC#N)CC3	10.5	Activity (Rattus norvegicus [2]): Non-toxic; inhibition (Rattus norvegicus [4]): Active; Activity (Rattus norvegicus [3]): Non-toxic
CCC(=O)CN1CC[C@@]23CCCC[C@@H]2[C@@H]1Cc1ccc(OC)cc13	2.5	–
COc1ccc2c(c1)[C@]13CCCC[C@@H]1[C@H](C2)N(CCCC#N)CC3	87	–
COc1ccc2c(c1)[C@]13CCCC[C@@H]1[C@H](C2)N(CCC#N)CC3	176	–
COc1ccc2c(c1)[C@]13CCCC[C@@H]1[C@H](C2)N(C)CC3 [DEXTROMETHORPHAN]	11.1	Activity (Rattus norvegicus [5]): Non-toxic; Activity (Rattus norvegicus [6]): Non-toxic; inhibition (Rattus norvegicus [7]): Active

Reference: ChEMBL document CHEMBL3351392, “Synthesis, in vitro and in vivo studies, and molecular modeling of N-alkylated dextromethorphan derivatives as non-competitive inhibitors of α3β4 nicotinic acetylcholine receptor” (Bioorg Med Chem, 2014)
